Consider 5 compounds from ChEMBL document CHEMBL5500359, “Identification of a new bisindolinone arresting IGROV1 cells proliferation” (Eur J Med Chem, 2024).

Usually TGI stands for the concentration at which net growth stops. The term GI50 denotes the concentration giving 50% growth inhibition. The low end stands for more potent growth inhibition, the high end for less potent growth inhibition.

Experiment [1] concerns Renal cancer cell line. The experiment in a line: Cytostatic activity against human Renal cancer cells incubated for 48 hrs by SRB assay. The class given is functional. An outline of the steps: (§1)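 NCI-60 five-concentration screen: lines seeded 5×10^3–4×10^4 cells/well depending on line; compound diluted in fresh medium at scalar concentrations 0–100 or 0–1000 μM; 48 h exposure, in situ fixation, sulforhodamine B protein staining, optical density read; GI50, TGI and LC50 per NCI procedures; panel mean = mean graph midpoint.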

Experiment [2] relates to Breast cancer cell line. The experiment in a line: Cytostatic activity against human Breast cancer cells incubated for 48 hrs by SRB assay. It counts as functional. An outline of the steps: as §1
In general terms: Sulforhodamine B stains cellular protein and so reports cell mass.

For experiment [3], the system named is Ovarian cancer cell line. The experiment in a line: Cytotoxicity against human Ovarian cancer cells incubated for 48 hrs by SRB assay. The class given is functional. Summed up: as §1
In experiment [4] the test system is Breast cancer cell line. The experiment in a line: Cell growth inhibition of human Breast cancer cells incubated for 48 hrs by SRB assay. It counts as functional. As to conditions: read-out: LC50 (the source's name). Summed up:
(§2)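 NCI DTP five-concentration screen. Cells were seeded at 5 × 10³–4 × 10⁴ cells/well, depending on the line. Compounds were diluted in fresh medium and added at scalar concentrations over 0–1000 µM or 0–100 µM. After 48 h the cells were fixed in situ, stained with sulforhodamine B, and optical density was read. GI50, TGI and LC50 were derived by NCI procedures, and the panel mean is the mean graph midpoint.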

Experiment [5] concerns Colon carcinoma cell. The experiment in a line: Cytostatic activity against human Colon carcinoma cells incubated for 48 hrs by SRB assay. The class given is functional. An outline of the steps:
as §1

For experiment [6], the system named is Colon carcinoma cell. The experiment in a line: Cytotoxicity against human Colon carcinoma cells incubated for 48 hrs by SRB assay. It counts as functional. An outline of the steps:
as §1

The nature of experiment [7]: Cell growth inhibition of human Leukemia cancer cells incubated for 48 hrs by SRB assay. It counts as functional. An outline of the steps: as §1
The subject of experiment [8] is Panel NCI-60 (60 carcinoma cell lines). The experiment in a line: Cytostatic activity against human Panel NCI-60 (60 carcinoma cell lines) incubated for 48 hrs by SRB assay. It counts as functional. Summed up:
as §1

The subject of experiment [9] is NSCLC. The experiment in a line: Cell growth inhibition of human NSCLC cells incubated for 48 hrs by SRB assay. It counts as functional. Summed up: as §1
Experiment [10] relates to Ovarian cancer cell line. The experiment can be described thus: Cytostatic activity against human Ovarian cancer cells incubated for 48 hrs by SRB assay. The class given is functional. Summed up:
as §1

Experiment [11] deals with Panel NCI-60 (60 carcinoma cell lines). The experiment in a line: Cell growth inhibition of human Panel NCI-60 (60 carcinoma cell lines) incubated for 48 hrs by SRB assay. The class given is functional. Summed up: as §1
Experiment [12] concerns CNS carcinoma cell. The experiment in a line: Cytostatic activity against human CNS carcinoma cells incubated for 48 hrs by SRB assay. It counts as functional. Summed up:
as §1

The subject of experiment [13] is CNS carcinoma cell. The experiment can be described thus: Cell growth inhibition of human CNS carcinoma cells incubated for 48 hrs by SRB assay. The class given is functional. Summed up: as §1
Experiment [14] deals with Prostatic carcinoma cell. The experiment in a line: Cell growth inhibition of human Prostate carcinoma cells incubated for 48 hrs by SRB assay. It counts as functional. An outline of the steps:
as §1

Experiment [15] deals with Renal cancer cell line. The experiment in a line: Cell growth inhibition of human Renal cancer cells incubated for 48 hrs by SRB assay. The class given is functional. Summed up:
as §1

Experiment [16] in a line: Cytostatic activity against human Leukemia cancer cells incubated for 48 hrs by SRB assay. It counts as functional, Leukemia cell. An outline of the steps:
as §1

Experiment [17] has as its system Melanoma cell line. The experiment can be described thus: Cell growth inhibition of human Melanoma cells incubated for 48 hrs by SRB assay. It counts as functional. An outline of the steps:
as §1

The test system of experiment [18] is Melanoma cell line. The experiment can be described thus: […] against human Melanoma cells incubated for 48 hrs by SRB assay. Conditions: read-out: LC50 (the source's name). It counts as functional. Summed up:
as §2

In the case of `O=C1Nc2ccc(Cl)cc2/C1=C\c1ccc2ccc3ccc(/C=C4/C(=O)Nc5ccc(Cl)cc54)nc3c2n1`, the GI worked out at 17.38 µM in [1]; 69.18 µM in experiment [3]; 31.62 µM in experiment [6]; 18.2 µM in experiment [8]; 2.57 µM in experiment [9]; 9.33 µM in [12]. Besides, the GI in [14] was found to be 2.45 µM; in experiment [16], 83.18 µM; in experiment [17], 2.19 µM. The values for the concentration for total growth inhibition (TGI) in experiment [2], in [5] and in experiment [10] were 29.5 µM, 7.41 µM and 29.5 µM, respectively. For the same compound, the figures for the CC50 in [4] and in experiment [18] were 3.09 µM and 11.5 µM, respectively. Further, the 50% growth inhibitory concentration (GI50) is 3.09 µM in experiment [7], 2.63 µM in [11], 2.15 µM in experiment [13] and 2.29 µM in experiment [15].

`COc1ccc(OC)c2c1NC(=O)/C2=C/c1cccc(/C=C2/C(=O)Nc3c(OC)ccc(OC)c32)c1`: the GI in experiment [1] was 81.28 µM; in [8], 72.44 µM; in [9], 9.33 µM; in experiment [12], 100 µM; in experiment [14], 5.89 µM; in [16] it was 95.5 µM. The compound further came in with a GI in experiment [17] of 7.24 µM. For the same compound, the concentration for total growth inhibition (TGI) in experiment [2] was determined as 81.3 µM; in experiment [5] it was 63.1 µM; in experiment [10] it was 69.2 µM. Moreover, the figures for the CC50 in experiment [4] and in [18] were 5.37 µM and 61.7 µM, respectively. Further, the GI50 in experiment [7] came to 2.69 µM; in [11] it was 5.89 µM; in experiment [13], 4.68 µM; in experiment [15] it was 7.08 µM.

As for `CC[C@]1(O)C[C@H]2CN(CCc3c([nH]c4ccccc34)[C@@](C(=O)OC)(c3cc4c(cc3OC)N(C=O)[C@H]3[C@@](O)(C(=O)OC)[C@H](OC(C)=O)[C@]5(CC)C=CCN6CC[C@]43[C@@H]65)C2)C1` [VINCRISTINE], the CC50 in experiment [4] stood at 0.32 µM. The concentration for 50% growth inhibition (GI50) was found to be 0.1 µM in experiment [7], 0.2 µM in [11], 0.13 µM in experiment [13] and 0.32 µM in [15]. The GI in experiment [9] worked out at 0.25 µM; in experiment [14], 0.13 µM; in experiment [17] it was 0.16 µM.

Turning to `COc1cc2c(c(OC)c1OC)/C(=C\c1ccc3ccc4ccc(/C=C5/C(=O)Nc6cc(OC)c(OC)c(OC)c65)nc4c3n1)C(=O)N2`, the GI was 74.13 µM in experiment [1]; 70.79 µM in [8]; 14.45 µM in experiment [9]; 67.61 µM in [12]; 3.39 µM in experiment [14]; 18.62 µM in [17]. Besides, the values for the TGI in experiment [2], in [5] and in [10] were 64.6 µM, 5.23 µM and 93.3 µM, respectively. The CC50 is 10 µM in experiment [4] and 85.1 µM in [18]. Moreover, the GI50 was determined as 4.27 µM in [7], 12.9 µM in experiment [11], 13.8 µM in experiment [13] and 26.3 µM in [15].

`CN(C)c1ccc2[nH]c(Cl)c(/C=C3/C(=O)N(C)c4cc5c(cc43)/C(=C\c3c(Cl)[nH]c4ccc(N(C)C)cc34)C(=O)N5C)c2c1`: in [4], the CC50 came out at 4.17 µM. Also, the GI50 worked out at 17 µM in [7], 14.5 µM in [11], 7.08 µM in experiment [13] and 9.77 µM in experiment [15]. The GI in experiment [9] turned out to be 18.2 µM; in [14], 10.72 µM; in experiment [17], 27.54 µM.
